According to ChEMBL document CHEMBL3097989, “Antimicrobial activity of de novo designed cationic peptides against multi-resistant clinical isolates” (Eur J Med Chem, 2014):
Blank lines part the entries; values can stand above or below the compound they belong to. The source made the active and inactive calls. The calls are words filed in the database; no cut-off is given here. Where a SMILES comes first, the peptide text is derived from it.

Assays:
Klebsiella pneumoniae [1] = test: Antibacterial activity against Klebsiella pneumoniae M13540 clinical isolate expressing blaKPC-2 gene by microdilution test; type: functional
Summary of the method: (§1)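 MIC by standard broth microdilution following CLSI recommendations, in Mueller Hinton broth supplemented with Ca²⁺ (20-25mg/L) and Mg²⁺ (10-12.5mg/L); peptides tested against a panel of multi-resistant clinical isolates plus ATCC reference strains.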

Staphylococcus aureus [2] = test: Antibacterial activity against Staphylococcus aureus M6794 clinical isolate expressing mecA gene by microdilution test; type: functional
Summary of the method: (§2)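 MIC by standard broth microdilution following CLSI recommendations, in Mueller Hinton broth supplemented with Ca²⁺ (20-25 mg/L) and Mg²⁺ (10-12.5 mg/L); ATCC reference strains included in the panel.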

Escherichia coli = test: Antibacterial activity against Escherichia coli ATCC 25922 by microdilution test; type: functional; summary of the method: as §1
Staphylococcus warneri = test: Antibacterial activity against Staphylococcus warneri M6823 clinical isolate expressing mecA gene by microdilution test; type: functional; summary of the method: as §2
Staphylococcus cohnii = test: Antibacterial activity against Staphylococcus cohnii M6767 clinical isolate expressing mecA gene by microdilution test; type: functional; summary of the method: as §2
Staphylococcus aureus [3] = test: Antibacterial activity against Staphylococcus aureus ATCC 29213 by microdilution test; type: functional; summary of the method: as §2
[4] = Toxicity in human RBC assessed as hemolytic activity relative to control; type: cell-based, Erythrocyte; conditions: red blood cells (RBC), read-out: Activity
Summary of the method: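 Heparinized human whole blood diluted 3x in PBS and centrifuged 10 min at 1500 rpm, repeated three times. Cells resuspended to 10% (v/v), then diluted to about 0.5% (v/v). Peptides added at various concentrations for 30 min at 37 °C. Supernatant absorbance read at 550 nm. Lysis calculated against buffer (0%) and water (100%). Readings taken in triplicate and averaged.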

Pseudomonas aeruginosa [5] = test: Antibacterial activity against Pseudomonas aeruginosa M13513 clinical isolate expressing blaKPC-2 gene by microdilution test; type: functional; summary of the method: as §1
Pseudomonas aeruginosa [6] = test: Antibacterial activity against Pseudomonas aeruginosa ATCC 27853 by microdilution test; type: functional; summary of the method: as §1
Enterococcus faecalis [7] = test: Antibacterial activity against Enterococcus faecalis M4899 clinical isolate expressing vanB gene by microdilution test; type: functional; summary of the method: as §1
Acinetobacter sp. [8] = test: Antibacterial activity against Acinetobacter sp. M7978 clinical isolate expressing blaIMP-1 gene by microdilution test; type: functional; summary of the method: as §1
Enterococcus faecalis [9] = test: Antibacterial activity against Enterococcus faecalis M6534 clinical isolate expressing vanB gene by microdilution test; type: functional; summary of the method: as §1
Pseudomonas aeruginosa [10] = test: Antibacterial activity against Pseudomonas aeruginosa M11005 clinical isolate expressing blaKPC-2 gene by microdilution test; type: functional; summary of the method: as §1
Acinetobacter sp. [11] = test: Antibacterial activity against Acinetobacter sp. M5277 clinical isolate expressing blaPER gene by microdilution test; type: functional; summary of the method: as §1
Acinetobacter sp. [12] = test: Antibacterial activity against Acinetobacter sp. M5949 clinical isolate expressing blaOXA-23 and blaOXA-GVI gene by microdilution test; type: functional; summary of the method: as §1
Enterococcus faecium [13] = test: Antibacterial activity against Enterococcus faecium M2481 clinical isolate expressing vanB gene by microdilution test; type: functional; summary of the method: as §1
Pseudomonas aeruginosa [14] = test: Antibacterial activity against Pseudomonas aeruginosa M7723 clinical isolate expressing blaKPC-2 gene by microdilution test; type: functional; summary of the method: as §2
Acinetobacter sp. [15] = test: Antibacterial activity against Acinetobacter sp. M5282 clinical isolate expressing blaOXA-51 gene by microdilution test; type: functional; summary of the method: as §1
Enterococcus gallinarum [16] = test: Antibacterial activity against Enterococcus gallinarum M2685 clinical isolate expressing vanC1 and vanA gene by microdilution test; type: functional; summary of the method: as §1
Enterococcus faecium [17] = test: Antibacterial activity against Enterococcus faecium M2304 clinical isolate expressing vanA gene by microdilution test; type: functional; summary of the method: as §1
Klebsiella pneumoniae [18] = test: Antibacterial activity against Klebsiella pneumoniae M9491 clinical isolate expressing blaMOX gene by microdilution test; type: functional; summary of the method: as §1
Pseudomonas aeruginosa [19] = test: Antibacterial activity against Pseudomonas aeruginosa M7907 clinical isolate expressing blaPER gene by microdilution test; type: functional; summary of the method: as §2
Klebsiella pneumoniae [20] = test: Antibacterial activity against Klebsiella pneumoniae M9140 clinical isolate expressing blaCIT gene by microdilution test; type: functional; summary of the method: as §1
Enterococcus faecalis [21] = test: Antibacterial activity against Enterococcus faecalis M6383 clinical isolate expressing vanA gene by microdilution test; type: functional; summary of the method: as §1
Pseudomonas aeruginosa [22] = test: Antibacterial activity against Pseudomonas aeruginosa M7712 clinical isolate expressing blaSPM gene by microdilution test; type: functional; summary of the method: as §2
Klebsiella pneumoniae [23] = test: Antibacterial activity against Klebsiella pneumoniae PFAV3 by microdilution test; type: functional; summary of the method: as §1
Acinetobacter sp. [24] = test: Antibacterial activity against Acinetobacter sp. PFAV1 clinical isolate expressing blaOXA-51, blaOXA-58 and blaPER gene by microdilution test; type: functional; summary of the method: as §1
Enterococcus faecium [25] = test: Antibacterial activity against Enterococcus faecium M2664 clinical isolate expressing vanA gene by microdilution test; type: functional; summary of the method: as §1
Pseudomonas aeruginosa [26] = test: Antibacterial activity against Pseudomonas aeruginosa M7728 clinical isolate expressing blaIMP gene by microdilution test; type: functional; summary of the method: as §2
Enterococcus faecalis [27] = test: Antibacterial activity against Enterococcus faecalis ATCC 51299 clinical isolate expressing vanB gene by microdilution test; type: functional; summary of the method: as §1
Klebsiella pneumoniae [28] = test: Antibacterial activity against Klebsiella pneumoniae M9170 clinical isolate expressing blaOXA-GIII gene by microdilution test; type: functional; summary of the method: as §1
Enterococcus faecalis [29] = test: Antibacterial activity against Enterococcus faecalis M4449 clinical isolate expressing vanA gene by microdilution test; type: functional; summary of the method: as §1
Acinetobacter sp. [30] = test: Antibacterial activity against Acinetobacter sp. M5179 clinical isolate expressing blaOXA-51 gene by microdilution test; type: functional; summary of the method: as §1
Pseudomonas aeruginosa [31] = test: Antibacterial activity against Pseudomonas aeruginosa M5109 clinical isolate expressing blaVIM and blaGES-1 gene by microdilution test; type: functional; summary of the method: as §2
Enterococcus faecalis [32] = test: Antibacterial activity against Enterococcus faecalis M4992 clinical isolate expressing vanA gene by microdilution test; type: functional; summary of the method: as §1
Acinetobacter sp. [33] = test: Antibacterial activity against Acinetobacter sp. M9665 clinical isolate expressing blaOXA-51 gene by microdilution test; type: functional; summary of the method: as §1
Enterococcus faecalis [34] = test: Antibacterial activity against Enterococcus faecalis M6983 clinical isolate expressing vanA gene by microdilution test; type: functional; summary of the method: as §1
Enterococcus faecalis [35] = test: Antibacterial activity against Enterococcus faecalis ATCC 29212 by microdilution test; type: functional; summary of the method: as §1
Enterococcus faecium [36] = test: Antibacterial activity against Enterococcus faecium PZAP95 by microdilution test; type: functional; summary of the method: as §1
Pseudomonas aeruginosa [37] = test: Antibacterial activity against Pseudomonas aeruginosa M7525 clinical isolate expressing blaSPM gene by microdilution test; type: functional; summary of the method: as §2
Pseudomonas aeruginosa [38] = test: Antibacterial activity against Pseudomonas aeruginosa M5200 clinical isolate expressing blaVIM and blaGES-1 gene by microdilution test; type: functional; summary of the method: as §2
Acinetobacter sp. [39] = test: Antibacterial activity against Acinetobacter sp. M7489 clinical isolate expressing blaOXA-51 and blaTEM gene by microdilution test; type: functional; summary of the method: as §1
Pseudomonas aeruginosa [40] = test: Antibacterial activity against Pseudomonas aeruginosa M5470 by microdilution test; type: functional; summary of the method: as §2
Enterococcus gallinarum [41] = test: Antibacterial activity against Enterococcus gallinarum M2723 clinical isolate expressing vanC1 and vanA gene by microdilution test; type: functional; summary of the method: as §1
Enterococcus faecium [42] = test: Antibacterial activity against Enterococcus faecium M2619 clinical isolate expressing vanB gene by microdilution test; type: functional; summary of the method: as §1
Enterococcus faecium [43] = test: Antibacterial activity against Enterococcus faecium M6261 by microdilution test; type: functional; summary of the method: as §1
Acinetobacter sp. [44] = test: Antibacterial activity against Acinetobacter sp. M9013 clinical isolate expressing blaOXA-51 and blaIMP gene by microdilution test; type: functional; summary of the method: as §1
Pseudomonas aeruginosa [45] = test: Antibacterial activity against Pseudomonas aeruginosa PCOS12 by microdilution test; type: functional; summary of the method: as §2
Acinetobacter sp. [46] = test: Antibacterial activity against Acinetobacter sp. M13523 clinical isolate expressing blaOXA-51 gene by microdilution test; type: functional; summary of the method: as §1

- MIC90 (Klebsiella pneumoniae [1]): inactive
- MIC90 (Staphylococcus aureus [2]): inactive
- MIC90 (Escherichia coli): inactive
- MIC90 (Staphylococcus warneri): inactive
- MIC90 (Staphylococcus cohnii): inactive
- MIC90 (Staphylococcus aureus [3]): inactive
- MIC90 (Pseudomonas aeruginosa [5]): inactive
- MIC90 (Pseudomonas aeruginosa [6]): inactive
Compound: CC[C@H](C)[C@H](NC(=O)[C@H](CCCCN)NC(=O)[C@H](CCCNC(=N)N)NC(=O)[C@H](CC(N)=O)NC(=O)CNC(=O)[C@H](CCCNC(=N)N)NC(=O)[C@H](Cc1ccccc1)NC(=O)[C@@H](NC(=O)[C@H](CS)NC(=O)[C@H](Cc1cnc[nH]1)NC(=O)[C@H](CC(C)C)NC(=O)[C@@H]1CCCN1C(=O)[C@H](CCC(N)=O)NC(=O)[C@@H]1CCCN1C(=O)[C@@H](NC(=O)[C@H](CC(N)=O)NC(=O)[C@@H]1CCCN1C(=O)[C@H](CC(C)C)NC(=O)CNC(=O)[C@@H](NC(=O)CNC(=O)[C@H](CO)NC(=O)[C@H](CC(C)C)NC(=O)[C@H](CC(C)C)NC(=O)[C@H](CC(=O)O)NC(=O)[C@H](CS)NC(=O)[C@@H](NC(=O)[C@@H](N)[C@@H](C)O)[C@@H](C)O)C(C)C)C(C)C)C(C)C)C(=O)N[C@@H](CCCCN)C(=O)N[C@@H](Cc1c[nH]c2ccccc12)C(N)=O (H-TTCDLLSGVGLPNVPQPLHCVFRGNRKIKW-NH2)
- hemolysis [4]: 1.72%

- MIC90 (Enterococcus faecalis [7]): inactive
- MIC90 (Acinetobacter sp. [8]): inactive
- MIC90 (Klebsiella pneumoniae [1]): inactive
- MIC90 (Enterococcus faecalis [9]): inactive
- MIC90 (Pseudomonas aeruginosa [10]): inactive
- MIC90 (Acinetobacter sp. [11]): inactive
- MIC90 (Acinetobacter sp. [12]): inactive
- MIC90 (Enterococcus faecium [13]): inactive
- MIC90 (Pseudomonas aeruginosa [14]): inactive
- MIC90 (Acinetobacter sp. [15]): inactive
- MIC90 (Enterococcus gallinarum [16]): inactive
- MIC90 (Enterococcus faecium [17]): inactive
- MIC90 (Klebsiella pneumoniae [18]): inactive
- MIC90 (Pseudomonas aeruginosa [19]): inactive
- MIC90 (Klebsiella pneumoniae [20]): inactive
- MIC90 (Enterococcus faecalis [21]): inactive
- MIC90 (Pseudomonas aeruginosa [22]): inactive
- MIC90 (Klebsiella pneumoniae [23]): inactive
- MIC90 (Acinetobacter sp. [24]): inactive
- MIC90 (Enterococcus faecium [25]): inactive
- MIC90 (Escherichia coli): inactive
- MIC90 (Pseudomonas aeruginosa [26]): inactive
- MIC90 (Enterococcus faecalis [27]): inactive
- MIC90 (Klebsiella pneumoniae [28]): inactive
- MIC90 (Enterococcus faecalis [29]): inactive
- MIC90 (Acinetobacter sp. [30]): inactive
- MIC90 (Pseudomonas aeruginosa [31]): inactive
- MIC90 (Enterococcus faecalis [32]): inactive
- MIC90 (Acinetobacter sp. [33]): inactive
- MIC90 (Enterococcus faecalis [34]): inactive
- MIC90 (Enterococcus faecalis [35]): inactive
- MIC90 (Enterococcus faecium [36]): inactive
- MIC90 (Pseudomonas aeruginosa [37]): inactive
- MIC90 (Pseudomonas aeruginosa [38]): inactive
- MIC90 (Acinetobacter sp. [39]): inactive
- MIC90 (Pseudomonas aeruginosa [40]): inactive
- MIC90 (Enterococcus gallinarum [41]): inactive
- MIC90 (Enterococcus faecium [42]): inactive
- MIC90 (Enterococcus faecium [43]): inactive
- MIC90 (Acinetobacter sp. [44]): inactive
- MIC90 (Pseudomonas aeruginosa [45]): inactive
- MIC90 (Pseudomonas aeruginosa [5]): inactive
- MIC90 (Pseudomonas aeruginosa [6]): inactive
- MIC90 (Acinetobacter sp. [46]): inactive
Compound: H-FGKEKKAWWRRRKWLK-NH2
- hemolysis [4]: 1.5%
